ChEMBL document CHEMBL2396584, “Semisynthesis, cytotoxicity, antiviral activity, and drug interaction liability of 7-O-methylated analogues of flavonolignans from milk thistle” (Bioorg Med Chem, 2013)
Calls of active or inactive are those of the source. The calls are words filed in the database; no cut-off is given here.

Experiments:
[1] = Cytotoxicity against human Huh7.5.1 cells after 72 hrs; type: functional, cell-based; settings: Huh-7, 72 h
Summary of the method: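 Huh7.5.1 hepatoma cells were seeded at 10,000 per well and incubated overnight. They were then exposed to nine concentrations from 0 to 62.5 μM. Viability was read after 72 h with an ATPlite assay. Each point was run in three replicates, and IC50 was derived by linear regression.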

[2] = tested on: Hepatitis C virus; assay: Antiviral activity against HCV JFH-1 infected in human Huh7.5.1 cells assessed as viral core protein expression at 6.2 to 62.1 uM after 72 hrs by Western blot analysis; type: functional, organism-based; settings: Hepacivirus hominis, Huh-7
[3] = Inhibition of UGT in human liver microsomes using 4-methylumbelliferone as substrate after 10 mins by fluorescence analysis; type: ADME, Microsome
Summary of the method: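 Pooled human liver microsomes (0.4 mg/mL) were incubated with 4-MU (100 μM), compound at 10 or 100 μM, 0.05% BSA, and 0.1 M Tris–HCl pH 7.5 with 5 mM MgCl2. The reaction was started with UDPGA (4 mM), and 4-MU depletion was followed by fluorescence over 10 min. Vehicle was 0.2% MeOH and diclofenac (400 μM) was the positive control. Data are means ± SD of triplicate incubations.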

[4] = molecular target: Cytochrome P450 2C9 (Homo sapiens, UniProt P11712); assay: Inhibition of CYP2C9 in human liver microsomes using (S)-warfarin as substrate after 30 mins; type: ADME, Microsome; settings: 0.5 h
[5] = tested on: Hepatitis C virus; assay: Antiviral activity against HCV JFH-1 infected in human Huh7.5.1 cells assessed as viral core protein expression at 6 to 60.3 uM after 72 hrs by Western blot analysis; type: functional, organism-based; settings: Hepacivirus hominis, Huh-7
[6] = tested on: Hepatitis C virus; assay: Antiviral activity against HCV JFH-1 infected in human Huh7.5.1 cells assessed as viral core protein expression at 12.4 to 124.2 uM after 72 hrs by Western blot analysis; type: functional, organism-based; settings: Hepacivirus hominis, Huh-7
[7] = tested on: Hepatitis C virus; assay: Antiviral activity against HCV JFH-1 infected in human Huh7.5.1 cells assessed as viral core protein expression at 1.6 to 16.1 uM after 72 hrs by Western blot analysis; type: functional, organism-based; settings: Hepacivirus hominis, Huh-7
[8] = tested on: Hepatitis C virus; assay: Antiviral activity against HCV JFH-1 infected in human Huh7.5.1 cells assessed as viral core protein expression at 0.8 to 8 uM after 72 hrs by Western blot analysis; type: functional, organism-based; settings: Hepacivirus hominis, Huh-7

Cytochrome P450 2C9, sequence (P11712 whole entry): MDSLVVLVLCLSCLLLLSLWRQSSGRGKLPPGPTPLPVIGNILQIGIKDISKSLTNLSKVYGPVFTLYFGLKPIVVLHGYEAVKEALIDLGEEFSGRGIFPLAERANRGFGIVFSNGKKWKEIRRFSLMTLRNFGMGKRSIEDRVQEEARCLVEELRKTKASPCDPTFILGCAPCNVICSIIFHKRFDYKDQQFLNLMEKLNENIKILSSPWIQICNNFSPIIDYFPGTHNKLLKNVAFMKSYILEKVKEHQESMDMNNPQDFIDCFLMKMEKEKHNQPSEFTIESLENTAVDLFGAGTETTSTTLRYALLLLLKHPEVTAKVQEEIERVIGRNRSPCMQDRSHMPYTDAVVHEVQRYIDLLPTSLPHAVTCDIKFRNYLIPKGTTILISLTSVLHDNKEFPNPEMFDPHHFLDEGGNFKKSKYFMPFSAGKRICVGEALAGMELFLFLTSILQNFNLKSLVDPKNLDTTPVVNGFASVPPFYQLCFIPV

Compound | inhibition (INH) [3] | IC50 [1] [µM] | also measured
Oc1ccc(/C=C/c2cc(O)cc(O)c2)cc1 [RESVERATROL] |  | 10.6 | 
COc1cc([C@H]2Oc3ccc([C@H]4Oc5cc(O)cc(O)c5C(=O)[C@@H]4O)cc3O[C@@H]2CO)ccc1O [ISOSILYBIN A] |  | 80 | Activity [2]: Active; inhibition (INH) [4]: Not Active
COc1cc(O)c2c(c1)O[C@H](c1cc(O)c3c(c1)[C@@H](CO)[C@H](c1ccc(O)c(OC)c1)O3)[C@@H](O)C2=O |  | 66.4 | Activity [5]: Active
COc1cc(O)c2c(c1)O[C@H](c1ccc(O)c3c1[C@@H](CO)[C@H](c1ccc(O)c(OC)c1)O3)[C@@H](O)C2=O |  | 27.6 | Activity [6]: Active
COc1cc([C@@H]2Oc3ccc([C@H]4Oc5cc(O)cc(O)c5C(=O)[C@@H]4O)cc3O[C@H]2CO)ccc1O [ISOSILYBIN B] |  | 27 | Activity [7]: Active
COc1cc(O)c2c(c1)O[C@H](c1ccc3c(c1)O[C@@H](CO)[C@H](c1ccc(O)c(OC)c1)O3)[C@@H](O)C2=O |  | 18 | Activity [7]: Active
COc1cc([C@@H]2Oc3c(O)ccc([C@H]4Oc5cc(O)cc(O)c5C(=O)[C@@H]4O)c3[C@H]2CO)ccc1O [ISOSILYCHRISTIN] |  | > 130 | Activity [6]: inactive
COc1cc(C2Oc3c(O)cc([C@H]4Oc5cc(O)cc(O)c5C(=O)[C@@H]4O)cc3C2CO)ccc1O (some centres not stated) [SILICRISTIN] |  | > 130 | Activity [6]: inactive
COc1cc(O)c2c(c1)O[C@H](c1ccc3c(c1)O[C@H](CO)[C@@H](c1ccc(O)c(OC)c1)O3)[C@@H](O)C2=O |  | 13.2 | Activity [8]: Active

The next lines start with results.

inhibition (INH) [3] | Compound | IC50 [1] [µM] | also measured
Active | COc1cc([C@H]2Oc3cc([C@H]4Oc5cc(O)cc(O)c5C(=O)[C@@H]4O)ccc3O[C@@H]2CO)ccc1O [SILYBIN A] | 80 | Activity [2]: Active
56% | O=C(O)Cc1ccccc1Nc1c(Cl)cccc1Cl [DICLOFENAC] |  | 
Active | COc1cc(O)c2c(c1)O[C@H](c1ccc3c(c1)O[C@@H](c1ccc(O)c(OC)c1)[C@H](CO)O3)[C@@H](O)C2=O | 12.7 | Activity [8]: Active
Active | COc1cc([C@@H]2[C@H]3CO[C@@]4(O)C(=O)[C@@H]2C=C([C@H]2Oc5cc(O)cc(O)c5C(=O)[C@@H]2O)[C@@H]34)ccc1O [SILIDIANIN] | > 130 | Activity [6]: inactive
Active | COc1cc([C@@H]2Oc3cc([C@H]4Oc5cc(O)cc(O)c5C(=O)[C@@H]4O)ccc3O[C@H]2CO)ccc1O [SILYBIN B] | 68.7 | Activity [2]: Active
Active | COc1cc(O)c2c(c1)O[C@H](C1=C[C@H]3C(=O)[C@]4(O)OC[C@H]([C@H]3c3ccc(O)c(OC)c3)[C@H]14)[C@@H](O)C2=O | 9.4 | Activity [8]: Active
Active | COc1cc(O)c2c(c1)O[C@H](c1ccc3c(c1)O[C@H](c1ccc(O)c(OC)c1)[C@@H](CO)O3)[C@@H](O)C2=O | 9.5 | Activity [8]: Active
